In publication PMC4767718 (Drugs in R&D, 2015):
Like-named read-outs stand apart in the source and are kept apart here.

What was measured:
[1] = acidic pH / acidic solution; cited from earlier work
[2] = type: in vivo, human; details: single 50 mg ECT; for half-life: human, plasma, oral, 50 mg, Mean t½ (SD)
In short: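 Randomized two-way crossover on day 1 of cycles 1 and 2. Fasted arm: ~10 h overnight fast. Fed arm: high-fat meal (54 g fat, 1036 calories) ~30 min predose, ≥75 % eaten. Tablet taken with 240 mL water, then no food for 4 h. Non-compartmental parameters. Ratio 90 % CIs from ANOVA on log data (patient random effect).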

[3] = Safety: drug-related adverse events graded by NCI-CTCAE version 3.0; type: in vivo, human
In short: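 Adverse events monitored throughout and graded by NCI-CTCAE v3.0, alongside regular hematology, clinical chemistry, vital signs and ECOG status. Single oral dose on day 1 of cycles 1–2. Then 40 mg twice daily on days 3–9 (50 mg allowed in cycle 2), followed by 14-day rest. Afterwards, 40 or 50 mg twice daily on days 1–7 of 21-day cycles.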

[4] = dose range of 5–200 mg/day; earlier trials, no reference given; cited from earlier work
advanced solid tumors = test: Tumor response by RECIST version 1.1; type: in vivo, human
In short: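 RECIST 1.1 response assessed at baseline, end of cycles 2, 4 and 6, then every 3 cycles (9 weeks) until progression. Oral dosing 40 mg twice daily on days 3–9 of cycles 1–2 (escalation to 50 mg allowed in cycle 2). Afterwards, 40 or 50 mg twice daily on days 1–7 of 21-day cycles.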

[5] = cited from earlier work
[6] = 24 patients, during the first two cycles
[7] = N = 24, all alisertib treatments

## COc1cc(Nc2ncc3c(n2)-c2ccc(Cl)cc2C(c2c(F)cccc2OC)=NC3)ccc1C(=O)O [Alisertib]
[1]
  Solubility: reduced
[2]; fasted state, n = 11
  half-life: 16.7 h
[2]; fed state, n = 14
  half-life: 14.9 h
[2]
  AUCtlast geometric mean ratio, fed versus fasted (90 % CI): 1.04 (0.80–1.34)
  Cmax geometric mean ratio, fed versus fasted (90 % CI): 0.84 (0.66–1.06)
  Decrease in geometric mean Cmax after high-fat meal compared with fasted: 16%
[2]; n = 11
  AUCinf geometric mean ratio, fed versus fasted (90 % CI): 0.94 (0.68–1.32)
[2]; n = 11, listed as alisertib
  AUCinf geometric mean ratio, fed versus fasted (90 % CI): 0.94
[2]; 90 % CI 66–106
  Geometric mean Cmax under fed conditions as % of that under fasted conditions: 84%
[2]; 90 % CI 68–132 %
  Geometric mean AUCinf under fed conditions as % of that under fasted conditions: 94%
[3]; 24 patients
  Discontinuation of treatment due to AEs: No patient discontinued treatment due to AEs
  Patients reporting at least one drug-related AE: 96%
  Patients with AEs considered serious and related to alisertib: 13%
  Patients with drug-related grade 3/4 leukopenia: 38%
  Patients with drug-related grade 3/4 neutropenia: 50%
  Patients with drug-related grade 3/4 thrombocytopenia: 21%
  Patients with drug-related grade 3 or higher AEs: 67%
[3]; 24 patients, any grade
  Patients with drug-related alopecia: 50%
  Patients with drug-related diarrhea: 25%
  Patients with drug-related fatigue: 21%
  Patients with drug-related nausea: 21%
[3]; [6]
  Serious related grade 3/4 febrile neutropenia: 2 n
  Serious related grade 3 neutropenia: 1 n
[3]; [7]
  Drug-related AST increased, all grades: 3 (13) n (%)
  Drug-related AST increased, grade ≥3: 0 n (%)
  Drug-related alopecia, all grades: 12 (50) n (%)
  Drug-related alopecia, grade ≥3: 0 n (%)
  Drug-related anemia, all grades: 7 (29) n (%)
  Drug-related anemia, grade ≥3: 3 (13) n (%)
  Drug-related anorexia, all grades: 4 (17) n (%)
  Drug-related anorexia, grade ≥3: 0 n (%)
  Drug-related diarrhea, all grades: 6 (25) n (%)
  Drug-related diarrhea, grade ≥3: 1 (4) n (%)
  Drug-related fatigue, all grades: 5 (21) n (%)
  Drug-related fatigue, grade ≥3: 1 (4) n (%)
  Drug-related febrile neutropenia, all grades: 2 (8) n (%)
  Drug-related febrile neutropenia, grade ≥3: 2 (8) n (%)
  Drug-related leukopenia, all grades: 13 (54) n (%)
  Drug-related leukopenia, grade ≥3: 9 (38) n (%)
  Drug-related nausea, all grades: 5 (21) n (%)
  Drug-related nausea, grade ≥3: 0 n (%)
  Drug-related neutropenia, all grades: 17 (71) n (%)
  Drug-related neutropenia, grade ≥3: 12 (50) n (%)
  Drug-related stomatitis, all grades: 4 (17) n (%)
  Drug-related stomatitis, grade ≥3: 0 n (%)
  Drug-related thrombocytopenia, all grades: 7 (29) n (%)
  Drug-related thrombocytopenia, grade ≥3: 5 (21) n (%)
[4]
  Pharmacokinetics, dose linearity: linear
Advanced solid tumors; 24 patients evaluable, alisertib 40 to 50 mg twice daily
  Patients with best response of stable disease: 50%
Advanced solid tumors; of 12 patients with stable disease
  Patients with stable disease lasting more than 3 months: seven

## CS(=O)(=O)CCNCc1ccc(-c2ccc3ncnc(Nc4ccc(OCc5cccc(F)c5)c(Cl)c4)c3c2)o1 [Lapatinib]
[5]; low-fat meal
  AUC increase when administered with food: approximately three

## Cc1nc(Nc2ncc(C(=O)Nc3c(C)cccc3Cl)s2)cc(N2CCN(CCO)CC2)n1 [dasatinib]
[5]; 100 mg dose following a high-fat meal (30 min)
  Increase in the mean AUC after a high-fat meal: 14%

## C#Cc1cccc(Nc2ncnc3cc(OCCOC)c(OCCOC)cc23)c1 [erlotinib]
[5]; single-dose crossover study
  Change of systemic exposure under fed compared with fasted conditions: approximately doubled

## COc1cc2ncnc(Nc3ccc(F)c(Cl)c3)c2cc1OCCCN1CCOCC1 [gefitinib]
[5]
  Effect of food on systemic exposure: unaffected by food
